Measured values from ChEMBL document CHEMBL5303300, “EUbOPEN Chemogenomics Library - Multiplex” (2023).
“And” between values parts separate entries of the source, which are not always exact repeats. Equal values may be shown once.

Test system: U2OS
Experiment: Multiplex assay against U2OS
Assay type: toxicity, cell-based
Conditions: human, number of replicates 2
How it was run: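 Live cells were stained at seeding with Hoechst33342, BioTracker Green Microtubule Cytoskeleton Dye, MitoTracker Red and Annexin V Alexa Fluor 680. Following compound addition, they were imaged on a CQ1 microscope at 37°C and 5% CO2 and gated by CellPathfinder machine learning into Hoechst high-intensity objects or normal cells, with normal cells split into healthy, pyknosed or fragmented nuclei and pyknosed cells into mitotic or apoptotic. Tubulin, mitochondrial-mass and membrane-permeability phenotypes are per cents of healthy-nucleus cells.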

[1] = 12 h, 1 µM, compound concentration 1 uM
[2] = 12 h, 10 µM, compound concentration 10 uM
[3] = 24 h, 1 µM, compound concentration 1 uM
[4] = 24 h, 10 µM, compound concentration 10 uM
[5] = 48 h, 1 µM, compound concentration 1 uM
[6] = 48 h, 10 µM, compound concentration 10 uM

SMILES: CC1(C)C(=O)N([C@H]2CCc3c(O)cccc32)c2nc(Nc3cccc(CN4CCCC4)c3)ncc21
- Population Apoptotic (%) [1]: 50% and 79%
- Population Healthy Nuclei (%) [1]: 25% and 70%
- Population Hoechst High Intensity Objects (%) [1]: 0%
- Population Membrane Permeable-Phenotype (%) [1]: 0% and 6%
- Population Mitochondria Different-Phenotype (%) [1]: 0% and 17%
- Population Mitotic Cells (%) [1]: 50% and 20%
- Population Normal (%) [1]: 100%
- Population Pyknosed Nuclei (%) [1]: 22%
- Population Tubulin-Different-Phenotype (%) [1]: 55% and 51%
- Population Apoptotic (%) [2]: 90% and 88%
- Population Healthy Nuclei (%) [2]: 28% and 42%
- Population Hoechst High Intensity Objects (%) [2]: 0% and 2%
- Population Membrane Permeable-Phenotype (%) [2]: 62% and 26%
- Population Mitochondria Different-Phenotype (%) [2]: 50% and 59%
- Population Mitotic Cells (%) [2]: 9% and 11%
- Population Normal (%) [2]: 100% and 97%
- Population Pyknosed Nuclei (%) [2]: 39% and 49%
- Population Tubulin-Different-Phenotype (%) [2]: 62% and 73%
- Population Apoptotic (%) [3]: 80% and 81%
- Population Healthy Nuclei (%) [3]: 25% and 59%
- Population Hoechst High Intensity Objects (%) [3]: 0%
- Population Membrane Permeable-Phenotype (%) [3]: 0% and 6%
- Population Mitochondria Different-Phenotype (%) [3]: 0% and 16%
- Population Mitotic Cells (%) [3]: 20% and 18%
- Population Normal (%) [3]: 100%
- Population Pyknosed Nuclei (%) [3]: 31% and 29%
- Population Tubulin-Different-Phenotype (%) [3]: 62% and 42%
- Population Apoptotic (%) [4]: 90% and 92%
- Population Healthy Nuclei (%) [4]: 31% and 20%
- Population Hoechst High Intensity Objects (%) [4]: 0% and 2%
- Population Membrane Permeable-Phenotype (%) [4]: 44% and 36%
- Population Mitochondria Different-Phenotype (%) [4]: 66% and 72%
- Population Mitotic Cells (%) [4]: 9% and 8%
- Population Normal (%) [4]: 100% and 97%
- Population Pyknosed Nuclei (%) [4]: 37% and 71%
- Population Tubulin-Different-Phenotype (%) [4]: 55% and 83%
- Population Apoptotic (%) [5]: 91% and 94%
- Population Hoechst High Intensity Objects (%) [5]: 3% and 1%
- Population Membrane Permeable-Phenotype (%) [5]: 50% and 21%
- Population Mitochondria Different-Phenotype (%) [5]: 0% and 22%
- Population Mitotic Cells (%) [5]: 8% and 5%
- Population Normal (%) [5]: 96% and 98%
- Population Pyknosed Nuclei (%) [5]: 37% and 47%
- Population Tubulin-Different-Phenotype (%) [5]: 50% and 51%
- Population Apoptotic (%) [6]: 97% and 81%
- Population Healthy Nuclei (%) [6]: 12% and 15%
- Population Hoechst High Intensity Objects (%) [6]: 1% and 2%
- Population Membrane Permeable-Phenotype (%) [6]: 77% and 50%
- Population Mitochondria Different-Phenotype (%) [6]: 77% and 50%
- Population Normal (%) [6]: 98% and 97%
- Population Pyknosed Nuclei (%) [6]: 81% and 28%
- Population Tubulin-Different-Phenotype (%) [6]: 81% and 83%

SMILES: CN(C)C/C=C/C(=O)Nc1ccc(C(=O)Nc2cccc(Nc3ncc(Cl)c(-c4c[nH]c5ccccc45)n3)c2)cc1
- Population Apoptotic (%) [1]: 81% and 93%
- Population Fragmented Nuclei (%) [1]: 12% and 3%
- Population Healthy Nuclei (%) [1]: 53% and 73%
- Population Hoechst High Intensity Objects (%) [1]: 0%
- Population Membrane Permeable-Phenotype (%) [1]: 0% and 2%
- Population Mitochondria Different-Phenotype (%) [1]: 0% and 4%
- Population Mitotic Cells (%) [1]: 18% and 6%
- Population Normal (%) [1]: 100%
- Population Pyknosed Nuclei (%) [1]: 34% and 22%
- Population Tubulin-Different-Phenotype (%) [1]: 64% and 72%
- Population Apoptotic (%) [2]: 96% and 89%
- Population Fragmented Nuclei (%) [2]: 17% and 9%
- Population Healthy Nuclei (%) [2]: 35% and 56%
- Population Hoechst High Intensity Objects (%) [2]: 0%
- Population Membrane Permeable-Phenotype (%) [2]: 18% and 17%
- Population Mitochondria Different-Phenotype (%) [2]: 4% and 11%
- Population Mitotic Cells (%) [2]: 3% and 10%
- Population Normal (%) [2]: 100%
- Population Pyknosed Nuclei (%) [2]: 46% and 34%
- Population Tubulin-Different-Phenotype (%) [2]: 40% and 48%
- Population Apoptotic (%) [3]: 83% and 94%
- Population Fragmented Nuclei (%) [3]: 17% and 9%
- Population Healthy Nuclei (%) [3]: 31% and 40%
- Population Hoechst High Intensity Objects (%) [3]: 0% and 1%
- Population Mitochondria Different-Phenotype (%) [3]: 27% and 12%
- Population Normal (%) [3]: 100% and 98%
- Population Pyknosed Nuclei (%) [3]: 51% and 50%
- Population Tubulin-Different-Phenotype (%) [3]: 100% and 77%
- Population Apoptotic (%) [4]: 92% and 98%
- Population Fragmented Nuclei (%) [4]: 21% and 11%
- Population Healthy Nuclei (%) [4]: 18% and 31%
- Population Hoechst High Intensity Objects (%) [4]: 0% and 1%
- Population Membrane Permeable-Phenotype (%) [4]: 46% and 27%
- Population Mitochondria Different-Phenotype (%) [4]: 23% and 31%
- Population Mitotic Cells (%) [4]: 7% and 1%
- Population Normal (%) [4]: 100% and 98%
- Population Pyknosed Nuclei (%) [4]: 59% and 57%
- Population Tubulin-Different-Phenotype (%) [4]: 61% and 54%
- Population Apoptotic (%) [5]: 84% and 96%
- Population Fragmented Nuclei (%) [5]: 17% and 10%
- Population Healthy Nuclei (%) [5]: 14% and 18%
- Population Hoechst High Intensity Objects (%) [5]: 0% and 2%
- Population Membrane Permeable-Phenotype (%) [5]: 50% and 44%
- Population Mitochondria Different-Phenotype (%) [5]: 50% and 48%
- Population Normal (%) [5]: 100% and 97%
- Population Pyknosed Nuclei (%) [5]: 67% and 70%
- Population Tubulin-Different-Phenotype (%) [5]: 100% and 88%
- Population Apoptotic (%) [6]: 99% and 95%
- Population Fragmented Nuclei (%) [6]: 7% and 19%
- Population Hoechst High Intensity Objects (%) [6]: 3% and 0%
- Population Mitochondria Different-Phenotype (%) [6]: 67% and 100%
- Population Mitotic Cells (%) [6]: 0% and 4%
- Population Normal (%) [6]: 96% and 100%
- Population Pyknosed Nuclei (%) [6]: 79% and 78%
- Population Tubulin-Different-Phenotype (%) [6]: 89% and 100%
